Test results reported in ChEMBL document CHEMBL1158396 (2009).

Experiments:
K562 [1] = test: Antiproliferative activity against human K562 cells at 1 uM after 72 hrs by MTS assay; format: functional; details: K562, 72 h
How it was run: (§1)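 Cells kept in Glutamax RPMI with 10% fetal calf serum, penicillin and streptomycin, at 37 °C in 5% CO2. Plated at 500–800 cells/well and left 24 h before adding compound in DMSO (10^-6 or 10^-5 M final). Exposure was continuous for 72 h, then MTS read-out at 490 nm, in triplicate. Percent inhibition was taken from absorbance versus control wells after blank subtraction.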

HL-60 [2] = test: Antiproliferative activity against human HL60 cells at 1 uM after 72 hrs by MTS assay; format: functional; details: HL-60, 72 h; how it was run: as §1
Sus scrofa [3] = organism: Sus scrofa; test: Inhibition of pig CK1 assessed as residual enzyme activity at 10 uM
[4] = biological target: Dual specificity tyrosine-phosphorylation-regulated kinase 1A (Rattus norvegicus) (UniProt Q63470); test: Inhibition of rat GST-fused Dyrk1a expressed in Escherichia coli assessed as residual enzyme activity at 10 uM
Sus scrofa [5] = organism: Sus scrofa; test: Inhibition of pig GSK3 assessed as residual enzyme activity at 10 uM
HL-60 [6] = test: Antiproliferative activity against human HL60 cells at 10 uM after 72 hrs by MTS assay; format: functional; details: HL-60, 72 h; how it was run: as §1
[7] = biological target: Cyclin-dependent kinase 5/CDK5 activator 1 (Homo sapiens) (UniProt Q00535+Q15078); test: Inhibition of GST-CDK5/p25 expressed in Escherichia coli assessed as residual enzyme activity at 10 uM
K562 [8] = test: Antiproliferative activity against human K562 cells at 10 uM after 72 hrs by MTS assay; format: functional; details: K562, 72 h; how it was run: as §1
HL-60 [9] = test: Antiproliferative activity against human HL60 cells at 0.25 nM after 72 hrs by MTS assay; format: functional; details: HL-60, 72 h
K562 [10] = test: Antiproliferative activity against human K562 cells at 0.25 nM after 72 hrs by MTS assay; format: functional; details: K562, 72 h

Chain of Cyclin-dependent kinase 5/CDK5 activator 1 (Homo sapiens) (Q00535 whole entry): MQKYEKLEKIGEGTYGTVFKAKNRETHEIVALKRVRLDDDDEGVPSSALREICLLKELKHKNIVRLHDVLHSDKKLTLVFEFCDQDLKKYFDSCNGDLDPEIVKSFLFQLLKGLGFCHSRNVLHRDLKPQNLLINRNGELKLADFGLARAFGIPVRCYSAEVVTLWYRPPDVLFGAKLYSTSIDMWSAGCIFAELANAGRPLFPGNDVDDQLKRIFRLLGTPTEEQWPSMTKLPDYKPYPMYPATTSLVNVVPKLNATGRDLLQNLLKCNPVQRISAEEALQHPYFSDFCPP
Chain of Cyclin-dependent kinase 5/CDK5 activator 1 (Homo sapiens) (Q15078 99-307 partner limits assumed): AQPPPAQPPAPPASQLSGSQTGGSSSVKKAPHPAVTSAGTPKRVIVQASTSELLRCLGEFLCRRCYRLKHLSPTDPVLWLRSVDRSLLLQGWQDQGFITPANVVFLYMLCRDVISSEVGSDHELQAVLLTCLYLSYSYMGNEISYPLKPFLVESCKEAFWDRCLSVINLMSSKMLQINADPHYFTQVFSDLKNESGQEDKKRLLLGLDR

Compound: CC(=O)OC[C@H]1O[C@@H](N2C(=O)/C(=C3/C(=O)Nc4ncc(C#CCNC(=O)OCc5ccccc5)cc43)c3ccccc32)[C@H](OC(C)=O)[C@@H](OC(C)=O)[C@@H]1OC(C)=O
- inhibition at 1 µM (K562 [1]): 4%
- inhibition at 1 µM (HL-60 [2]): 0%
- Activity (Sus scrofa [3]): > 65%
- Activity [4]: > 65%
- Activity (Sus scrofa [5]): > 65%
- inhibition at 10 µM (HL-60 [6]): 11%
- Activity [7]: > 65%
- inhibition at 10 µM (K562 [8]): 59%

Compound: CC(=O)OC[C@H]1O[C@@H](N2C(=O)/C(=C3/C(=O)Nc4ccc(I)cc43)c3ccccc32)[C@H](OC(C)=O)[C@@H](OC(C)=O)[C@@H]1OC(C)=O
- Activity [4]: > 65%
- Activity [7]: > 65%

Compound: CC(=O)OC[C@H]1O[C@@H](N2C(=O)/C(=C3/C(=O)Nc4ncc(C#CCCO)cc43)c3ccccc32)[C@H](OC(C)=O)[C@@H](OC(C)=O)[C@@H]1OC(C)=O
- inhibition at 1 µM (K562 [1]): 5%
- inhibition at 1 µM (HL-60 [2]): 0%
- inhibition at 10 µM (HL-60 [6]): 0%
- inhibition at 10 µM (K562 [8]): 10%

Compound: CC(=O)OC[C@H]1O[C@@H](N2C(=O)/C(=C3/C(=O)Nc4ncc(I)cc43)c3cc(Br)ccc32)[C@H](OC(C)=O)[C@@H](OC(C)=O)[C@@H]1OC(C)=O
- inhibition at 1 µM (K562 [1]): 0%
- inhibition at 1 µM (HL-60 [2]): 0%
- inhibition at 10 µM (HL-60 [6]): 0%
- inhibition at 10 µM (K562 [8]): 3%

Compound: CC(=O)OC[C@H]1O[C@@H](N2C(=O)/C(=C3/C(=O)Nc4ncc(Br)cc43)c3cc(Br)ccc32)[C@H](OC(C)=O)[C@@H](OC(C)=O)[C@@H]1OC(C)=O
- inhibition at 1 µM (K562 [1]): 3%
- inhibition at 1 µM (HL-60 [2]): 0%
- Activity (Sus scrofa [3]): > 65%
- Activity [4]: > 65%
- Activity (Sus scrofa [5]): > 65%
- inhibition at 10 µM (HL-60 [6]): 0%
- Activity [7]: > 65%
- inhibition at 10 µM (K562 [8]): 4%

Compound: CC(=O)O[C@@]12CO[C@@H]1C[C@H](O)[C@@]1(C)C(=O)[C@H](O)C3=C(C)[C@@H](OC(=O)[C@H](O)[C@@H](NC(=O)OC(C)(C)C)c4ccccc4)C[C@@](O)([C@@H](OC(=O)c4ccccc4)[C@H]21)C3(C)C [DOCETAXEL]
- inhibition at 0.00025 µM (HL-60 [9]): 46%
- inhibition at 0.00025 µM (K562 [10]): 32%

Compound: CC(=O)OC[C@H]1O[C@@H](N2C(=O)/C(=C3/C(=O)Nc4ncc(I)cc43)c3ccccc32)[C@H](OC(C)=O)[C@@H](OC(C)=O)[C@@H]1OC(C)=O
- inhibition at 1 µM (K562 [1]): 0%
- inhibition at 1 µM (HL-60 [2]): 0%
- Activity (Sus scrofa [3]): > 65%
- Activity [4]: > 65%
- Activity (Sus scrofa [5]): > 65%
- inhibition at 10 µM (HL-60 [6]): 1%
- Activity [7]: > 65%
- inhibition at 10 µM (K562 [8]): 47%

Compound: CC(=O)OC[C@H]1O[C@@H](N2C(=O)/C(=C3/C(=O)Nc4ccc(C#CCCO)cc43)c3ccccc32)[C@H](OC(C)=O)[C@@H](OC(C)=O)[C@@H]1OC(C)=O
- inhibition at 1 µM (K562 [1]): 2%
- inhibition at 1 µM (HL-60 [2]): 0%
- Activity (Sus scrofa [3]): > 65%
- Activity [4]: > 65%
- Activity (Sus scrofa [5]): > 65%
- inhibition at 10 µM (HL-60 [6]): 8%
- Activity [7]: > 65%
- inhibition at 10 µM (K562 [8]): 33%

Compound: CC(=O)OC[C@H]1O[C@@H](N2C(=O)/C(=C3/C(=O)Nc4ccc(C#CCNC(=O)OCc5ccccc5)cc43)c3cc(Br)ccc32)[C@H](OC(C)=O)[C@@H](OC(C)=O)[C@@H]1OC(C)=O
- inhibition at 1 µM (K562 [1]): 1%
- inhibition at 1 µM (HL-60 [2]): 0%
- Activity (Sus scrofa [3]): > 65%
- Activity [4]: > 65%
- Activity (Sus scrofa [5]): > 65%
- inhibition at 10 µM (HL-60 [6]): 0%
- Activity [7]: > 65%
- inhibition at 10 µM (K562 [8]): 2%

Compound: CC(=O)OC[C@H]1O[C@@H](N2C(=O)/C(=C3/C(=O)Nc4ncc(Br)cc43)c3ccccc32)[C@H](OC(C)=O)[C@@H](OC(C)=O)[C@@H]1OC(C)=O
- Activity [4]: > 65%
- Activity [7]: > 65%

Compound: CC(=O)OC[C@H]1O[C@@H](N2C(=O)/C(=C3/C(=O)Nc4ccc(I)cc43)c3cc(Br)ccc32)[C@H](OC(C)=O)[C@@H](OC(C)=O)[C@@H]1OC(C)=O
- inhibition at 1 µM (K562 [1]): 0%
- inhibition at 1 µM (HL-60 [2]): 0%
- Activity (Sus scrofa [3]): > 65%
- Activity [4]: > 65%
- Activity (Sus scrofa [5]): > 65%
- inhibition at 10 µM (HL-60 [6]): 0%
- Activity [7]: > 65%
- inhibition at 10 µM (K562 [8]): 3%

Compound: CC(=O)OC[C@H]1O[C@@H](N2C(=O)/C(=C3/C(=O)Nc4ccc(C#CCNC(=O)OCc5ccccc5)cc43)c3ccccc32)[C@H](OC(C)=O)[C@@H](OC(C)=O)[C@@H]1OC(C)=O
- inhibition at 1 µM (K562 [1]): 0%
- inhibition at 1 µM (HL-60 [2]): 0%
- Activity (Sus scrofa [3]): > 65%
- Activity [4]: > 65%
- Activity (Sus scrofa [5]): > 65%
- inhibition at 10 µM (HL-60 [6]): 1%
- Activity [7]: > 65%
- inhibition at 10 µM (K562 [8]): 6%

Compound: CC(=O)OC[C@H]1O[C@@H](N2C(=O)/C(=C3/C(=O)Nc4ncc(C#CCNC(=O)OCc5ccccc5)cc43)c3cc(Br)ccc32)[C@H](OC(C)=O)[C@@H](OC(C)=O)[C@@H]1OC(C)=O
- inhibition at 1 µM (K562 [1]): 0%
- inhibition at 1 µM (HL-60 [2]): 0%
- inhibition at 10 µM (HL-60 [6]): 0%
- inhibition at 10 µM (K562 [8]): 5%
